Experimental data as given in ChEMBL document CHEMBL4627393, “Discovery of Potent, Selective, and State-Dependent NaV1.7 Inhibitors with Robust Oral Efficacy in Pain Models: Structure-Activity Relationship and Optimization of Chroman and Indane Aryl Sulfonamides” (J Med Chem, 2020).

Key:
[1] = Cmax in male cynomolgus monkey at 150 mg/kg, po; format: ADME, organism-based, Macaca fascicularis; set-up: dose 150 mg/kg, route oral; conditions: in vivo
[2] = Half life in Sprague-Dawley rat at 1 mg/kg, iv measured upto 24 hrs by LC/MS-MS analysis; format: ADME, organism-based; conditions: in vivo
[3] = Lipophilicity, log D of the compound; format: physicochemical; conditions: octanol/water
[4] = Tmax in female cynomolgus monkey at 150 mg/kg, po; format: ADME, organism-based, Macaca fascicularis; conditions: in vivo
Outline: (§1)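 Cynomolgus monkeys, 3 male and 3 female, were given a single oral gavage dose of 150 mg/kg. Animals were watched for emesis. Tmax was recorded separately for males and females.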

[5] = Cmax in Sprague-Dawley rat at 1 mg/kg, iv measured upto 24 hrs by LC/MS-MS analysis; format: ADME, organism-based; set-up: dose 1 mg/kg, route intravenous; conditions: in vivo
[6] = AUClast in Sprague-Dawley rat at 10 mg/kg, po measured upto 24 hrs by LC/MS-MS analysis; format: ADME, organism-based; set-up: time < 24 hr, dose 10 mg/kg, route oral; conditions: in vivo
[7] = Oral bioavailability in Sprague-Dawley rat at 10 mg/kg measured upto 24 hrs by LC/MS-MS analysis; format: ADME, organism-based; conditions: in vivo
Outline: (§2)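 Pharmacokinetics were run with an IV dose of 1 mg/kg and a PO dose of 10 mg/kg. Parameters reported were AUClast, Cmax, CL, T1/2, Vss and %F.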

[8] = Unbound drug concentration in plasma of formalin-induced C57BL/6 mouse model of nociceptive pain at 3 mg/kg, po administered 30 mins before formalin stimulation and measured after 40 mins; format: ADME, organism-based; conditions: in vivo
Outline: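 Mice were dosed orally at 3 mg/kg 30 min before formalin challenge. Nociceptive behaviour was scored at 0–5 min (phase I) and 10–40 min (phase II). Plasma was collected at the end of the study, and the unbound drug concentration was determined.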

[9] = Cmax in BALB/c mouse at 1 mg/kg, iv measured upto 24 hrs by LC/MS-MS analysis; format: ADME, organism-based; set-up: dose 1 mg/kg, route intravenous; conditions: in vivo
[10] = Drug concentration in brain of formalin-induced C57BL/6 mouse model of nociceptive pain at 30 mg/kg, […]; format: ADME, organism-based; conditions: po
[11] = Volume of distribution at steady state in BALB/c mouse at 1 mg/kg, iv measured upto 24 hrs by LC/MS-MS analysis; format: ADME, organism-based; conditions: in vivo, read-out: Vdss; outline: as §2
[12] = Cmax in BALB/c mouse at 10 mg/kg, po measured upto 24 hrs by LC/MS-MS analysis; format: ADME, organism-based; set-up: dose 10 mg/kg, route oral; conditions: in vivo
[13] = Cmax in female cynomolgus monkey at 150 mg/kg, po; format: ADME, organism-based, Macaca fascicularis; set-up: dose 150 mg/kg, route oral; conditions: in vivo
[14] = AUClast in male cynomolgus monkey at 150 mg/kg, po; format: ADME, organism-based, Macaca fascicularis; set-up: dose 150 mg/kg, route oral, time 0 - last; conditions: in vivo
[15] = AUClast in Sprague-Dawley rat at 1 mg/kg, iv measured upto 24 hrs by LC/MS-MS analysis; format: ADME, organism-based; set-up: dose 1 mg/kg, time < 24 hr, route intravenous; conditions: in vivo
[16] = Half life in BALB/c mouse at 1 mg/kg, iv measured upto 24 hrs by LC/MS-MS analysis; format: ADME, organism-based; conditions: in vivo
[17] = Metabolic stability in dog liver microsomes assessed as metabolic rate at 1 uM preincubated for 5 mins followed by NADPH addition and measured up to 30 mins by LC/MS-MS analysis; format: ADME, Canis lupus familiaris, Microsome; conditions: 0.5 h
[18] = Oral bioavailability in BALB/c mouse at 10 mg/kg measured upto 24 hrs by LC/MS-MS analysis; format: ADME, organism-based; conditions: in vivo; outline: as §2
[19] = Volume of distribution at steady state in Sprague-Dawley rat at 1 mg/kg, iv measured upto 24 hrs by LC/MS-MS analysis; format: ADME, organism-based; conditions: in vivo, read-out: Vdss
[20] = Cmax in Sprague-Dawley rat at 10 mg/kg, po measured upto 24 hrs by LC/MS-MS analysis; format: ADME, organism-based; set-up: dose 10 mg/kg, route oral; conditions: in vivo
[21] = Metabolic stability in human liver microsomes assessed as metabolic rate at 1 uM preincubated for 5 mins followed by NADPH addition and measured up to 30 mins by LC/MS-MS analysis; format: ADME, Microsome; conditions: 0.5 h
[22] = Apparent permeability across basolateral to apical side in human Caco2 cells; format: ADME, cell-based; conditions: Caco-2
[23] = Apparent permeability across apical to basolateral side in human Caco2 cells; format: ADME, cell-based; conditions: Caco-2
[24] = Tmax in male cynomolgus monkey at 150 mg/kg, po; format: ADME, organism-based, Macaca fascicularis; conditions: in vivo; outline: as §1
[25] = Metabolic stability in rat liver microsomes assessed as metabolic rate at 1 uM preincubated for 5 mins followed by NADPH addition and measured up to 30 mins by LC/MS-MS analysis; format: ADME, Microsome; conditions: 0.5 h
[26] = Clearance in Sprague-Dawley rat at 1 mg/kg, iv measured upto 24 hrs by LC/MS-MS analysis; format: ADME, organism-based; conditions: in vivo
[27] = AUClast in BALB/c mouse at 1 mg/kg, iv measured upto 24 hrs by LC/MS-MS analysis; format: ADME, organism-based; set-up: time < 24 hr, dose 1 mg/kg, route intravenous; conditions: in vivo
[28] = Metabolic stability in mouse liver microsomes assessed as metabolic rate at 1 uM preincubated for 5 mins followed by NADPH addition and measured up to 30 mins by LC/MS-MS analysis; format: ADME, Microsome; conditions: 0.5 h
[29] = Clearance in BALB/c mouse at 1 mg/kg, iv measured upto 24 hrs by LC/MS-MS analysis; format: ADME, organism-based; conditions: in vivo
[30] = AUClast in BALB/c mouse at 10 mg/kg, po measured upto 24 hrs by LC/MS-MS analysis; format: ADME, organism-based; set-up: dose 10 mg/kg, time < 24 hr, route oral; conditions: in vivo
[31] = Metabolic stability in monkey liver microsomes assessed as metabolic rate at 1 uM preincubated for 5 mins followed by NADPH addition and measured up to 30 mins by LC/MS-MS analysis; format: ADME, Macaca mulatta, Microsome; conditions: rhesus monkey, 0.5 h
[32] = AUClast in female cynomolgus monkey at 150 mg/kg, po; format: ADME, organism-based, Macaca fascicularis; set-up: dose 150 mg/kg, time 0 - last, route oral; conditions: in vivo

Cn1nccc1-c1cc(C(F)(F)F)ccc1[C@H]1CCc2cc(S(=O)(=O)Nc3ncccn3)ccc21
Cmax [1]: 66 µM
half-life [2]: 2.7 h
logD [3]: 2.4
Tmax [4]: 1.5 h
Cmax [5]: 2.5 µM
AUC(0-t) at 24 h [6]: 46 µM·h
bioavailability [7]: 58%
Cp(f) [8]: 0.343 µM
Cmax [9]: 2 µM
concentration at 40 min [10]: 2.1 µM
Vd [11]: 0.8 L/kg
Cmax [12]: 18 µM
Cmax [13]: 69 µM
AUC(0-t) [14]: 684 µM·h
AUC(0-t) at 24 h [15]: 7.9 µM·h
half-life [16]: 2.8 h
Drug metabolism [17]: 0.02 nmol/min/mg
bioavailability [18]: 99%
Vd [19]: 1 L/kg
Cmax [20]: 10.9 µM
Drug metabolism [21]: 0.03 nmol/min/mg
Papp B→A [22]: 36.7 ×10⁻⁶ cm/s
Papp A→B [23]: 31.5 ×10⁻⁶ cm/s
Tmax [24]: 2 h
Drug metabolism [25]: 0.04 nmol/min/mg
clearance [26]: 4.9 mL/min/kg
AUC(0-t) at 24 h [27]: 8.5 µM·h
Drug metabolism [28]: 0.03 nmol/min/mg
clearance [29]: 3.3 mL/min/kg
AUC(0-t) at 24 h [30]: 84 µM·h
Drug metabolism [31]: 0.03 nmol/min/mg
AUC(0-t) [32]: 601 µM·h
